Screening results deposited in PubChem by Sanford-Burnham Center for Chemical Genomics.
An excerpt weighted towards active compounds, which were near 2.3% of everything screened.
STEP block: STEP (human) phosphatase inhibition; P54829; recombinant STEP, OMFP fluorogenic substrate, fluorescence; inhibition, % at 20 µM; 360,000 tested, 0.25% active;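 active = inhibition at 20 µM, scaled per plate between control wells, above about 37%, limit read from the data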;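 also: 0% = DMSO with enzyme and substrate and 100% = substrate only without enzyme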
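System: isolated STEP enzyme; schedule: 20 min enzyme reaction at room temperature, protected from light; medium: Bis-Tris buffer pH 6.0, 2.5 mM DTT, 0.005% Tween 20; signal: fluorescence, 480/540 nm; dosing: single compound dose of 20 µM, 1% DMSO final; also added: OMFP substrate, 25 µM final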
Scp1 inh: inhibitors of human Scp-1 phosphatase | Q9GZU7 | Recombinant Scp1, phosphopeptide, malachite green phosphate absorbance | inhibition, % at 20 µM | 340,000 tested, 0.88% active;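 active = inhibition above about 50% at 20 µM, limit read from the data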;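 also: plate controls were DMSO wells with enzyme for no effect and wells lacking enzyme for full effect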
Target sequence (Q9GZU7 76-261 limits assumed): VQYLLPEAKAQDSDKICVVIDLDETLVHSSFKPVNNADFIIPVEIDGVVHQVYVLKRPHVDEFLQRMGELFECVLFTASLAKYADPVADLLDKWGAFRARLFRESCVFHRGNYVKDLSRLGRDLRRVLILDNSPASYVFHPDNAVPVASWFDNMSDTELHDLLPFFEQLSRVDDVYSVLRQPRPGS
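System: truncated SCP-1 phosphatase (76-261aa); medium: Tris acetate buffer pH 5.5 with MgCl2 and Tween-20; incubation: 45 min room-temperature reaction, 5 min colour, 30 min stabiliser; compound: single 20 µM dose, 1% DMSO; reagent: Phosphorylated 17-residue peptide substrate; read-out: % inhibition at 20 µM; technique: colorimetric free-phosphate detection, absorbance 630 nm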
SUMO1-SIM PPI: modulators of human SUMO1-mediated protein-protein interactions; P63165; SUMO1 binding to a labelled peptide, TR-FRET, 1 h; inhibition, % at 20 µM; 360,000 tested, 0.33% active; AID 602429; in the data active = inhibition above about 37%
Target sequence (P63165 whole entry, looked up): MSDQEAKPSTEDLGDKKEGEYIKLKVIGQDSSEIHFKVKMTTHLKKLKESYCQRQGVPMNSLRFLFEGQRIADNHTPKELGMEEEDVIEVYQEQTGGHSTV
NadD inh: inhibitors of Staphylococcus aureus NadD | purified NadD enzyme, colorimetric absorbance read-out | inhibition, % at 20 µM | 360,000 tested, 0.78% active | AID 602399; in the data active = inhibition above about 26%
DNMT1 block: blocks human DNA methyltransferase DNMT1. P26358. DNMT1 molecular beacon, Hinp1I cleavage, fluorescence. inhibition (reported as % activation of signal), % at 10 µM. 360,000 tested, 0.83% active. AID 588458; in the data active = inhibition above about 50%
LMPTP block: LMPTP (human) inhibition. P24666. recombinant LMPTP-A, OMFP fluorogenic substrate, fluorescence intensity. inhibition, % at 20 µM. 360,000 tested, 0.22% active;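 active = compounds that cut the enzyme signal by at least half of the control window in the single-dose screen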;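 also: plate controls were DMSO wells with enzyme plus substrate for no effect and substrate without enzyme for full effect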
Target sequence (P24666 whole entry, looked up): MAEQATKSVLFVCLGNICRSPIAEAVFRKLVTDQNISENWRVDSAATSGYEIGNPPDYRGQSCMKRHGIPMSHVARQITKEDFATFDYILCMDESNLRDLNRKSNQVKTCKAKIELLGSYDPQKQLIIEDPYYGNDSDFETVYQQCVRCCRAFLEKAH
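Test system: LMPTP-A, protein tyrosine phosphatase of low molecular weight; Input: 0.625 nM enzyme; Incubation: 50 min dark incubation at room temperature; Signal: endpoint fluorescence intensity from OMFP dephosphorylation; Read-out basis: % inhibition versus control wells.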
Active calls of the source: *; x = not tested or not shown; + = active, no number.

SMILES	STEP block	Scp1 inh	SUMO1-SIM PPI	NadD inh	DNMT1 block	LMPTP block
CCOC(=O)c1ccccc1NC(=O)C=C(C)C	3.8	-1.2	-2.8	2.5	6.0	0.6
NC(=O)c1ccsc1NC(=O)COC(=O)Cc1ccccc1[N+](=O)[O-]	0.7	x	-9.0	1.6	-4.3	3.3
CC1C(=O)N(Cc2cn(Cc3ccco3)nn2)CCS(=O)(=O)N1Cc1ccc(-c2cccnc2)cc1 (centres undefined)	-0.3	x	17.9	8.1	-0.5	53.7*
Nc1ccc(-c2c3ccc(=O)cc-3oc3cc(O)ccc23)cc1C(=O)O	-60.1	3.6	-355.8	-5.8	+	10.2
CC(=O)c1cccc(NC(=O)c2cccc3c(-c4cccc(C(N)=O)c4)coc23)c1	1.4	x	49.5*	-3.0	-4.8	2.3
COc1cc(CN2CCCC(N3CCN(c4ccc(F)cc4)CC3)C2)ccc1F (centres undefined)	1.6	-6.5	0.3	-4.0	0.5	-0.6
Cc1nnc2c(NCC(C)c3ccccc3)nc3ccccc3n12 (centres undefined)	2.3	-4.0	48.3*	-1.7	2.6	1.2
O=[N+]([O-])c1ccccc1N/N=C/c1cccc(O)c1O	9.3	-1.8	44.6*	8.1	43.3	3.2
O=C(c1ccc(F)c(S(=O)(=O)N2CCOCC2)c1)N1CCc2ccccc21	-0.5	0.0	4.2	-1.7	-5.3	-0.4
C#CCN(C[C@H]1[C@H](OC(=O)NCCCCCC)[C@H](OC(=O)NCCCCCC)C[C@H]2C(=O)N(c3ccccc3)C(=O)[C@@H]12)S(=O)(=O)c1ccc(C)cc1	-4.8	x	-1.4	8.3	4.0	-5.8
CC(=O)Nc1ccc(Sc2ccccc2C(=O)O)cn1	-0.7	21.6	16.6	-2.3	23.5	0.0
COc1cc(/C=C2\C(=O)N(c3ccc(NC(C)=O)cc3)N=C2c2ccccc2)ccc1O	5.2	-0.7	-4.7	15.6	-4.0	2.3
COc1ccc(CNC[C@@H](CCCCN(C)Cc2ccc(OC)cc2)N2C[C@H](c3ccccc3)N(CCc3ccc(Cl)c(Cl)c3)C(=O)C2=O)cc1	10.7	27.3	-119.0	18.1	-7.0	56.7*
O=C(Nc1ccn(Cc2ccc(Cl)cc2)n1)c1ccc2c(c1)OCO2	-1.3	-5.3	40.1*	-8.5	-7.8	-0.5
CC1=C(C(=O)Nc2ccccc2)C(c2ccco2)C(C#N)=C(SCC(=O)Nc2cccc(C)c2C)N1 (centres undefined)	1.0	-4.6	0.6	10.9	14.9	0.6
Cc1cccc(NCC(=O)N/N=C\c2ccccn2)c1	0.0	-2.3	2.0	-4.5	-2.2	-1.2
O=C(Nc1ccc(Cl)c(Cl)c1)N[C@@H]1CC[C@@H](CCn2cc(C3CCCCC3)nn2)O[C@@H]1CO	x	x	-3.0	x	x	1.3
O=C(O)c1cc2c(ncc3c(=O)n(-c4ccccc4)[nH]c32)s1	-1.2	x	5.6	3.4	-4.6	0.8
CCCC(=O)N1CCC1(C)C(=O)NS(=O)(=O)c1ccccc1 (centres undefined)	-2.7	x	-2.8	0.5	0.5	-1.8
O=C(CSc1ccc(-c2ccncc2)nn1)c1ccc(Cl)cc1	2.7	2.2	50.7*	-2.5	8.1	-0.5
COc1ccc(-c2csc(NC(=O)c3ccc(S(=O)(=O)N4CCc5ccccc5C4)cc3)n2)cc1	-2.3	-11.6	-1.8	16.7	2.8	1.1
CCCCC1CCC(C(=O)Nc2ccc(S(=O)(=O)Nc3nccs3)cc2)CC1 (centres undefined)	0.1	-7.8	-1.1	33.0*	26.4	1.6
COc1ccc(/C=C2\SC(=S)N(CCCC(=O)NNC(=O)c3ccccc3O)C2=O)cc1	1.6	4.6	4.6	37.9*	-1.7	2.1
CC(C)c1ccc(S(=O)(=O)N2CCN(CC(=O)c3ccc(O)c(O)c3)CC2)cc1	1.8	x	-3.0	2.9	3.6	67.8*
O=C(O)c1ccc(NC2=C/C(=N/S(=O)(=O)c3ccccc3)c3ccccc3C2=O)cc1	3.4	-8.7	62.2*	4.7	70.0*	6.8
SMILES	STEP block	Scp1 inh	SUMO1-SIM PPI	NadD inh	DNMT1 block	LMPTP block
Cc1cccc2c1c1ccc3c(c1n2C)C(=O)C=CC3=O	4.8	2.0	0.6	50.2*	-18.3	21.8
CCn1c2ccccc2c2cc(NC(=O)CSc3nnc(C4CC4)n3Cc3ccco3)ccc21	2.1	3.2	3.7	31.7*	1.9	3.2
O=C1/C(=C\c2cc(Br)cc(Br)c2O)SC(=S)N1Cc1ccccc1	10.1	7.4	18.1	42.1*	64.5*	10.4
CCOC(=O)C(=O)N(C)c1c(CC)nc2c(OCc3cccc(Cl)c3)cccn12	-0.5	x	-1.5	2.1	-4.7	0.5
Cc1cc(N2CCN(C(=O)Nc3ccccc3C#N)CC2)c2ccccc2n1	2.0	6.3	-0.5	-4.8	-0.4	51.1*
COc1cccc(C(=O)NCC(=O)N2CCC3(CC2)NCCc2[nH]cnc23)c1OC	12.9	-1.4	-1.9	-2.5	-4.0	-2.5
CC1(C)Cc2cccc(OC(=O)NC3CCCCC3)c2O1	x	x	0.0	-4.0	x	-1.5
O=C(Nc1ccc(F)cc1)c1sc2cc(C(F)(F)F)cnc2c1-c1cccs1	5.7	-2.0	10.1	9.7	-0.6	3.5
C#CCOCCOCCOCCNc1nc(N2CCN(C(=O)[C@H](CCCN=C(N)N)n3cc(C(N)[C@@H](C)CC)nn3)CC2)nc(N2CCN(C(=O)[C@H](CCCCN)n3cc([C@@H](N)CC(N)=O)nn3)CC2)n1 (some centres undefined)	-0.7	-2.7	-112.4	-8.5	-6.0	-7.4
Cc1ccc(-c2ccc(CCC(=O)O)n2Cc2ccco2)cc1	-16.7	-3.6	2.3	-2.3	56.7*	6.2
CCCCc1nc2sc3c(SCCN(C)C)ncnc3c2c2c1CCC2	1.9	2.3	-30.1	3.0	-2.0	-6.4
COc1ccc(C2(C)NC(=O)N(CC(=O)N(c3ccccc3)C3CCS(=O)(=O)C3)C2=O)cc1 (centres undefined)	6.7	-15.3	0.5	-0.5	4.9	-1.1
Cc1cc(C)n2c(NC3CCCCC3)c(-c3cccnc3)nc2n1	x	x	-9.6	-1.2	x	1.5
Cc1ccc(NCCN(C)C)c2c(=O)c3cc(O)ccc3sc12	0.8	7.1	-48.0	-0.5	57.3*	11.4
CCOC(=O)c1ccccc1NC(=O)/C=C/c1cc(OC)c(OC)c(OC)c1	-2.4	1.1	42.6*	-13.7	-8.3	-0.5
Cc1cc(C)c(S(=O)(=O)N2CCOC2CNC(=O)C(=O)NCCCn2ccnc2)c(C)c1 (centres undefined)	-2.4	-15.5	-4.2	6.2	0.3	5.8
CC1Cc2cc(/C(O)=C3/C(=O)C(=O)N(CC4CCCO4)C3c3ccco3)ccc2O1 (centres undefined)	3.4	19.2	-1.4	9.7	50.1*	-0.2
CCCCN(C(=O)c1cc(-c2ccco2)nc2ccccc12)c1c(N)n(CCC)c(=O)[nH]c1=O	5.6	61.1*	3.2	5.1	52.6*	8.8
O=C1c2ccccc2C(=O)C1c1ccnc2ccccc12	-13.0	-7.8	21.0	6.7	55.7*	2.1
O=C(CCC1CCCN(C(=O)c2cc3ccccc3o2)C1)NCc1ccc(F)c(F)c1 (centres undefined)	-2.3	33.0	-3.4	-4.3	-1.0	1.1
